Results on 20 compounds are retold here after ChEMBL document CHEMBL1649368, “Novel isatinyl thiosemicarbazones derivatives as potential molecule to combat HIV-TB co-infection” (Eur J Med Chem, 2011).

Values after ≈ are worked out from the molar mass of the structure shown.

Data set [1] concerns Mycobacterium tuberculosis. As to the kind of experiment: Antimycobacterial activity against Mycobacterium tuberculosis H37Ra by agar dilution method. It counts as functional. A digest of the protocol: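 Log-phase MTB was tested by agar dilution on Middlebrook 7H11 with OADC, following NCCLS guidance. MIC was the lowest concentration giving complete growth inhibition, determined in triplicate.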
(Agar dilution tests growth on a series of plates holding different concentrations.)

A short description of data set [2]: Cytotoxicity against human MT4 cells after 5 days by spectrophotometry. It counts as cell-based. A digest of the protocol:
(§1)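 MT-4 cells were grown in RPMI-1640 DM with 10% heat-inactivated calf serum and gentamicin. HIV-1 IIIB (100 CCID50) or mock infection was run in parallel with compounds in triplicate, at 37 °C and 5% CO2 for 5 days. Viability was read by MTT spectrophotometry. EC50 was the 50% reduction in virus cytopathic effect; CC50 was the 50% loss of mock-infected cell viability.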

Data set [3] relates to Human immunodeficiency virus 1. The experiment in a line: Antiviral activity against HIV1 3B infected in human MT4 cells assessed as protection against virus-induced cytopathogenicity after 5 days by microtiter plate analysis. It counts as functional, organism-based. As to conditions: Human immunodeficiency virus 1, 3B, MT4, 120 h. The method, boiled down:
as §1
A general note: Damage to the host cells serves as the signal in cytopathic effect assays.

Compound `CCn1cc(C(=O)O)c(=O)c2cc(F)c(N3CCN(CN4C(=O)/C(=N\NC(=S)NOC)c5cc(C)ccc54)CC3)cc21` showed an MIC in data set [1] of 1.31 µM (≈ 0.78 µg/mL). The compound also yielded a cytotoxic concentration (CC50) at 120 h in data set [2] of 238 µM. Moreover, in data set [3], the concentration giving a half-maximal response (EC50) was found to be 11.4 µM.
Regarding `CONC(=S)N/N=C1\C(=O)N(CN2CCOCC2)c2ccc(Cl)cc21`, in data set [1], it took 4.06 µM (≈ 1.56 µg/mL) to inhibit growth (MIC). Besides, in data set [2], the CC50 at 120 h is 322 µM. The EC50 in data set [3] was 28.4 µM.
For `Cc1ccc2c(c1)/C(=N/NC(=S)NO)C(=O)N2CN1CCN(c2ccccc2)CC1` the same measures were 14.7 µM (≈ 6.25 µg/mL), 420 µM and 19.3 µM.
For the compound `CONC(=S)N/N=C1\C(=O)N(CN(C)C)c2ccc(F)cc21`, the MIC in data set [1] is 9.62 µM (≈ 3.13 µg/mL). Besides, it took 560 µM to reach half-maximal cytotoxicity in data set [2] (CC50 at 120 h). For the same compound, in data set [3], the EC50 came to 37.8 µM.
For `CCn1cc(C(=O)O)c(=O)c2cc(F)c(N3CCN(CN4C(=O)/C(=N\NC(=S)NOC)c5cc(C)ccc54)C(C)C3)c(F)c21` (centres undefined) the same measures were 1.24 µM (≈ 0.778 µg/mL), 156 µM and 5.74 µM.
For `CONC(=S)N/N=C1\C(=O)N(CN2CCOCC2)c2ccc(C)cc21` the same measures were 4.29 µM (≈ 1.56 µg/mL), 365 µM and 45.1 µM.
For `CN(C)CN1C(=O)/C(=N\NC(=S)NO)c2cc(Cl)ccc21` the same measures were 76.3 µM (≈ 25 µg/mL), 610 µM and 130 µM.
`CN(C)CN1C(=O)/C(=N\NC(=S)NO)c2cc(F)ccc21` had a minimal inhibitory concentration (MIC) in data set [1] of 10.1 µM (≈ 3.13 µg/mL). Half-maximal cytotoxicity in data set [2] (CC50 at 120 h) was put at 599 µM. For the same compound, the EC50 in data set [3] came to 47.2 µM.
In the case of `O=C1/C(=N\NC(=S)NO)c2cc(Cl)ccc2N1CN1CCN(c2ccccc2)CC1`, in data set [1], the minimal inhibitory concentration (MIC) stood at 28.1 µM (≈ 12.5 µg/mL). Further, the CC50 at 120 h in data set [2] came to 273 µM. In addition, in data set [3], the half-maximal effective concentration (EC50) is 28.3 µM.
For `CCN(CC)CN1C(=O)/C(=N\NC(=S)NO)c2cc(F)ccc21` the same measures were 9.22 µM (≈ 3.13 µg/mL), 521 µM and 36.2 µM.
For `Cc1ccc2c(c1)/C(=N/NC(=S)NO)C(=O)N2CN(C)C` the same measures were 81.3 µM (≈ 25 µg/mL), 651 µM and 113 µM.
For `CONC(=S)N/N=C1\C(=O)N(CN2CCN(c3cc4c(cc3F)c(=O)c(C(=O)O)cn4C3CC3)CC2)c2ccc(F)cc21` the same measures were 0.31 µM (≈ 0.19 µg/mL), 255 µM and 11.4 µM.
Turning to `CONC(=S)N/N=C1\C(=O)N(CN2CCN(c3ccccc3)CC2)c2ccc(Cl)cc21`, the MIC in data set [1] is 13.6 µM (≈ 6.25 µg/mL). This compound also gave a CC50 at 120 h in data set [2] of 267 µM. In data set [3], the EC50 came out at 17.7 µM.
For `CONC(=S)N/N=C1\C(=O)N(CN(C)C)c2ccc(Cl)cc21` the same measures were 18.3 µM (≈ 6.25 µg/mL), 552 µM and 57.9 µM.
For `CCn1cc(C(=O)O)c(=O)c2cc(F)c(N3CCN(CN4C(=O)/C(=N\NC(=S)NOC)c5cc(F)ccc54)C(C)C3)c(F)c21` (centres undefined) the same measures were 0.63 µM (≈ 0.398 µg/mL), 178 µM and 4.43 µM.
In turn, `CCn1cc(C(=O)O)c(=O)c2cc(F)c(N3CCN(CN4C(=O)/C(=N\NC(=S)NO)c5cc(F)ccc54)CC3)cc21` yielded an MIC in data set [1] of 1.33 µM (≈ 0.779 µg/mL). Moreover, in data set [2], the CC50 at 120 h was determined as 208 µM. Moreover, the concentration for a half-maximal effect (EC50) in data set [3] came to 18.4 µM.
For `O=C1/C(=N\NC(=S)NO)c2cc(F)ccc2N1CN1CCN(c2ccccc2)CC1` the same measures were 7.3 µM (≈ 3.13 µg/mL), 251 µM and 19.6 µM.
In data set [1], `CONC(=S)N/N=C1\C(=O)N(CN2CCN(c3c(F)cc4c(=O)c(C(=O)O)cn(C5CC5)c4c3OC)CC2C)c2ccc(Cl)cc21` (centres undefined) yielded an MIC of 0.3 µM (≈ 0.202 µg/mL). Also, in data set [2], the midpoint of cytotoxicity, the CC50 at 120 h, lay at 164 µM. In data set [3], the EC50 was 7.14 µM.
For `CCn1cc(C(=O)O)c(=O)c2cc(F)c(N3CCN(CN4C(=O)/C(=N\NC(=S)NOC)c5cc(Cl)ccc54)C(C)C3)c(F)c21` (centres undefined) the same measures were 1.2 µM (≈ 0.778 µg/mL), 180 µM and 9.26 µM.
In turn, `Cc1ccnc2c1NC(=O)c1cccnc1N2C1CC1` [NEVIRAPINE] showed a half-maximal cytotoxic concentration (CC50) at 120 h in data set [2] of 156 µM. In data set [3], the EC50 is 0.13 µM.

By MIC is commonly meant the least concentration at which growth counts as inhibited. Low values mean greater potency, high ones weaker potency. The CC50 is the concentration giving 50% cytotoxicity. The low end stands for harm at low concentration, the high end for better tolerance by the cells. The term EC50 denotes the midpoint of the concentration-response curve.
